# Columns and labels:
# Staphylococcus aureus [1] = experiment: Antibacterial activity against Staphylococcus aureus MTCC 96 at 1000 ug/disc after 24 hrs by disc diffusion assay; assay type: functional; settings: MTCC 96, 24 h, read-out: IZ
# Procedure, shortened: (§1)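 Disc diffusion on Mueller Hinton agar. Cultures (about 10^4 CFU/ml) were swabbed on and dried 10 min. Discs loaded at 1000 µg/disc were left 30 min at room temperature for diffusion, with a solvent negative control. Plates were incubated 24 h at 37 °C. Inhibition zones were measured in mm, and the experiment was done twice.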
# [2] = test system: Salmonella enterica subsp. enterica serovar Paratyphi B; experiment: Antibacterial activity against Salmonella paratyphi B at 1000 ug/disc after 24 hrs by disc diffusion assay; assay type: functional; settings: read-out: IZ
# Procedure, shortened: (§2)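 Disc diffusion on Mueller Hinton agar. Bacteria were grown 24 h at 37 °C in MHB and diluted to about 10^4 CFU/ml, swabbed onto plates and dried 10 min. Discs were loaded at 1000 μg/disc and held 30 min at room temperature for diffusion. Solvent served as negative control. After 24 h at 37 °C, inhibition zones were read in mm; run twice.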
# Botrytis cinerea [3] = experiment: Antifungal activity against Botrytis cinerea at 1000 ug/disc after 48 hrs by disc diffusion assay; assay type: functional; settings: read-out: IZ
# Procedure, shortened: (§3)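 Fungal disc diffusion with inoculum from SDA spores (filamentous) or SDB culture (yeast). Test cultures were swabbed on agar, and discs at 1000 µg/disc were left 30 min at room temperature, with a solvent negative control. Plates were incubated 48 h at 27 °C. Zone of inhibition was measured in mm, and the experiment was repeated twice.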
# Micrococcus luteus [4] = experiment: Antibacterial activity against Micrococcus luteus at 1000 ug/disc after 24 hrs by disc diffusion assay; assay type: functional; settings: read-out: IZ; procedure, shortened: as §1
# Proteus vulgaris [5] = experiment: Antibacterial activity against Proteus vulgaris MTCC 1771 at 1000 ug/disc after 24 hrs by disc diffusion assay; assay type: functional; settings: MTCC 1771, 24 h, read-out: IZ; procedure, shortened: as §1
# Salmonella typhimurium [6] = experiment: Antibacterial activity against Salmonella Typhimurium MTCC 1251 at 1000 ug/disc after 24 hrs by disc diffusion assay; assay type: functional, Salmonella enterica subsp. enterica serovar Typhimurium; settings: Salmonella enterica, MTCC 1251, 24 h; read-out: IZ; procedure, shortened: as §1
# Candida albicans [7] = experiment: Antifungal activity against Candida albicans MTCC 227 at 1000 ug/disc after 48 hrs by disc diffusion assay; assay type: functional; settings: MTCC 227, 48 h, read-out: IZ; procedure, shortened: as §3
# Proteus vulgaris [8] = experiment: Antibacterial activity against Proteus vulgaris MTCC 1771 after 24 hrs by twofold serial dilution method; assay type: functional; settings: MTCC 1771, 24 h
# Procedure, shortened: (§4)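 Bacteria grown in Mueller Hinton broth for 24 h at 37 °C and diluted to about 10^4 CFU/ml. Compound in 2% DMSO was serially diluted two-fold (1000 to 15.62 µg/ml) in medium in 96-well plates and inoculated. Plates were incubated 24 h at 37 °C. 5 µl of broth was spotted onto MHA, and MIC was taken as the lowest concentration with no visible growth on agar.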
# Klebsiella aerogenes [9] = experiment: Antibacterial activity against Enterobacter aerogenes MTCC 111 at 1000 ug/disc after 24 hrs by disc diffusion assay; assay type: functional; settings: MTCC 111, 24 h, read-out: IZ; procedure, shortened: as §1
# Klebsiella pneumoniae [10] = experiment: Antibacterial activity against Klebsiella pneumoniae MTCC 109 after 24 hrs by twofold serial dilution method; assay type: functional; settings: MTCC 109, 24 h; procedure, shortened: as §4
# Micrococcus luteus [11] = experiment: Antibacterial activity against Micrococcus luteus after 24 hrs by twofold serial dilution method; assay type: functional; procedure, shortened: as §4
# Staphylococcus aureus [12] = experiment: Antibacterial activity against methicillin-resistant Staphylococcus aureus after 24 hrs by twofold serial dilution method; assay type: functional
# Procedure, shortened: (§5)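 Broth microdilution in MHB following the standard bacterial reference method. Compound was dissolved in DMSO (2%) and serially diluted two-fold from 1000 to 15.62 µg/ml in 96-well plates, with an inoculum of about 10^4 CFU/ml. Streptomycin and ciprofloxacin were positive controls. After 24 h at 37 °C, 5 µl of broth was subcultured on MHA. MIC was the lowest concentration without visible growth on agar.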
# Botrytis cinerea [13] = experiment: Antifungal activity against Botrytis cinerea after 48 to 72 hrs by twofold serial dilution method; assay type: functional
# Procedure, shortened: (§6)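 Broth two-fold serial dilution, 1000 to 15.62 µg/ml, with compound dissolved in 2% DMSO, in 96-well plates. Filamentous fungal spores came from 10-day SDA slants at 28 °C, and yeast from SDB grown 48 h at 28 °C. Incubation was 48-72 h at 28 °C. MIC was the lowest concentration with no visible fungal growth.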
# [14] = Antifungal activity against Malassezia pachydermatis after 48 to 72 hrs by twofold serial dilution method; assay type: functional; procedure, shortened: as §6
# [15] = test system: Salmonella enterica subsp. enterica serovar Paratyphi B; experiment: Antibacterial activity against Salmonella paratyphi B after 24 hrs by twofold serial dilution method; assay type: functional; procedure, shortened: as §5
# Candida albicans [16] = experiment: Antifungal activity against Candida albicans MTCC 227 after 48 to 72 hrs by twofold serial dilution method; assay type: functional; procedure, shortened: as §6
# Klebsiella pneumoniae [17] = experiment: Antibacterial activity against Klebsiella pneumoniae MTCC 109 at 1000 ug/disc after 24 hrs by disc diffusion assay; assay type: functional; settings: MTCC 109, 24 h, read-out: IZ; procedure, shortened: as §1
# Staphylococcus aureus [18] = experiment: Antibacterial activity against Staphylococcus aureus MTCC 96 after 24 hrs by twofold serial dilution method; assay type: functional; settings: MTCC 96, 24 h; procedure, shortened: as §4
# Salmonella typhimurium [19] = experiment: Antibacterial activity against Salmonella Typhimurium MTCC 1251 after 24 hrs by two-fold serial dilution method; assay type: functional, Salmonella enterica subsp. enterica serovar Typhimurium; settings: Salmonella enterica, MTCC 1251, 24 h; procedure, shortened: as §4
# Klebsiella aerogenes [20] = experiment: Antibacterial activity against Enterobacter aerogenes MTCC 111 after 24 hrs by twofold serial dilution method; assay type: functional; settings: MTCC 111, 24 h; procedure, shortened: as §4
# [21] = Antifungal activity against Malassezia pachydermatis at 1000 ug/disc after 48 hrs by disc diffusion assay; assay type: functional; procedure, shortened: as §3
# Staphylococcus aureus [22] = experiment: Antibacterial activity against methicillin-resistant Staphylococcus aureus at 1000 ug/disc after 24 hrs by disc diffusion assay; assay type: functional; settings: read-out: IZ; procedure, shortened: as §2
Structure (SMILES),zone of inhibition at 1000 µg/disc (Staphylococcus aureus [1]),zone of inhibition at 1000 µg/disc [2],zone of inhibition at 1000 µg/disc (Botrytis cinerea [3]),zone of inhibition at 1000 µg/disc (Micrococcus luteus [4]),zone of inhibition at 1000 µg/disc (Proteus vulgaris [5]),zone of inhibition at 1000 µg/disc (Salmonella typhimurium [6]),zone of inhibition at 1000 µg/disc (Candida albicans [7]),MIC (Proteus vulgaris [8]),zone of inhibition at 1000 µg/disc (Klebsiella aerogenes [9]),MIC (Klebsiella pneumoniae [10]),MIC (Micrococcus luteus [11]),MIC (Staphylococcus aureus [12]),MIC (Botrytis cinerea [13]),MIC [14],MIC [15],MIC (Candida albicans [16]),zone of inhibition at 1000 µg/disc (Klebsiella pneumoniae [17]),MIC (Staphylococcus aureus [18]),MIC (Salmonella typhimurium [19]),MIC (Klebsiella aerogenes [20]),further results
Cc1ccc2c(c1)C1(C(=O)N2C)C2=C(CN1C)C(=O)c1ccccc1C2=O (stereo unspecified),22 mm,8 mm,11 mm,15 mm,16 mm,22 mm,12 mm,125 µg/mL,17 mm,250 µg/mL,125 µg/mL,125 µg/mL,250 µg/mL,500 µg/mL,500 µg/mL,250 µg/mL,13 mm,15.6 µg/mL,15.6 µg/mL,62.5 µg/mL,inhibition zone (IZ) [21]: 10 mm; zone of inhibition at 1000 µg/disc (Staphylococcus aureus [22]): 14 mm
CCCCN1C(=O)C2(C3=C(CN2C)C(=O)c2ccccc2C3=O)c2ccccc21 (stereo unspecified),17 mm,9 mm,9 mm,13 mm,10 mm,15 mm,10 mm,500 µg/mL,10 mm,250 µg/mL,250 µg/mL,500 µg/mL,500 µg/mL,250 µg/mL,500 µg/mL,500 µg/mL,13 mm,62.5 µg/mL,125 µg/mL,500 µg/mL,inhibition zone (IZ) [21]: 11 mm; zone of inhibition at 1000 µg/disc (Staphylococcus aureus [22]): 8 mm
CN1C(=O)C2(C3=C(CN2C)C(=O)c2ccccc2C3=O)c2ccccc21 (stereo unspecified),13 mm,11 mm,8 mm,12 mm,10 mm,14 mm,9 mm,125 µg/mL,10 mm,31.2 µg/mL,125 µg/mL,250 µg/mL,250 µg/mL,125 µg/mL,250 µg/mL,250 µg/mL,18 mm,62.5 µg/mL,125 µg/mL,125 µg/mL,inhibition zone (IZ) [21]: 11 mm; zone of inhibition at 1000 µg/disc (Staphylococcus aureus [22]): 10 mm

# Source: ChEMBL document CHEMBL1955865, “Synthesis of novel spirooxindole derivatives by one pot multicomponent reaction and their antimicrobial activity” (2012)
